Compounds with a hit are over-represented: about 1.6% of the library has one in this group of screens.
FLuc inh counter: inhibits firefly luciferase, flagging false hits in luciferase inhibition screens. P08659. ATPLite firefly luciferase biochemical luminescence, 10 min. inhibition, % at 10 µM. hit rate 1.5% among 200,000. AID 1006;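 active = inhibition above about 50% when tested at 10 µM, limit read from the data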
Target sequence (P08659 whole entry, looked up): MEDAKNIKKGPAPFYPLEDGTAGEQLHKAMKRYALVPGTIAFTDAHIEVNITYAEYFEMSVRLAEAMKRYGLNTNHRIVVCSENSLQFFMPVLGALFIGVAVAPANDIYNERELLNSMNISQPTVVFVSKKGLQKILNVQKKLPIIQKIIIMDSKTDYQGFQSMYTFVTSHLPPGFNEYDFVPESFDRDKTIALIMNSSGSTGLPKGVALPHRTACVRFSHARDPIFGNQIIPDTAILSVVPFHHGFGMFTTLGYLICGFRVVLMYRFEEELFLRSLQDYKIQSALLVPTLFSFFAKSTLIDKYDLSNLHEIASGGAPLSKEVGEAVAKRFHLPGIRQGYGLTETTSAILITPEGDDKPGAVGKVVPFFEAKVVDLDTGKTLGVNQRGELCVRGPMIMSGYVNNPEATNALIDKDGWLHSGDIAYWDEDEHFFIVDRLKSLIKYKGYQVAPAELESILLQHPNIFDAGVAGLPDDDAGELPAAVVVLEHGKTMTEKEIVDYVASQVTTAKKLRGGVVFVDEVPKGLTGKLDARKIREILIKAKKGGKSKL
PPC-1+TRAIL kill: kills PPC-1 cancer cells in the presence of TRAIL | AID 1443 | hit rate 0.41% among 220,000 | PPC-1 cells + TRAIL, ATPLite viability luminescence | cell killing (% activity), % at 4 µM or 5 µM;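 active = cell killing above 50% in the first pass at 4 µM, then a duplicate retest at 5 µM averaging 50% or more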;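 note: plate controls were cells with TRAIL plus DMSO for no effect and medium-only wells lacking cells for full effect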
TRAIL sens C8: caspase-8 TRAIL sensitization; hit rate 1% among 360,000; NB7+C8 cells + TRAIL, ATPlite viability luminescence; inhibition (viability loss, TRAIL sensitization), % at 10 µM; AID 624354;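 active = compounds causing at least 50% loss of cell viability in the single-dose screen, relative to plate controls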
FLuc stim CS: firefly luciferase counter-screen for stimulation assays; 200,000 tested, under 10 active; ATPlite luciferase biochemical, luminescence, 10 min; 0 = ATP-free wells, 1 = DMSO control; activation factor at 10 µM; P08659;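 active = luciferase activation factor, scaled between plate controls, of at least 2 with compound at 10 µM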
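Assay system: Luciferase/luciferin reagent mix; Medium: PBS as buffer for the ATP substrate; Dosing: test compounds dosed from 2 mM stocks in 100% DMSO; Times: 10 min, room temperature; Signal: luminescence from luciferase reaction; Read-out: luciferase activation; Controls: No-ATP low control, compound-free enzyme-plus-ATP high control.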
An asterisk follows results filed as active.

O=C(CCCN1C(=O)NC2(CCCC2)C1=O)NCc1ccccc1 was read as TRAIL sens C8 -3.5.
For COc1ccc(S(=O)(=O)N2CCCCC2)cc1NC(=O)[C@@H]1CCCN1C(=O)c1cccs1 the results were TRAIL sens C8 -4.4.
CC(C)CC1C(=O)N(Cc2cn(Cc3ccco3)nn2)CCS(=O)(=O)N1Cc1ccc(-c2ccccc2)cc1 (centres undefined) was read as TRAIL sens C8 14.2.
Nc1nc(N)c(-c2cccc(C(F)(F)F)c2)c(Cc2cccc(C(F)(F)F)c2)n1 was read as TRAIL sens C8 77.7*.
Screening Brc1csc(/C=N/Nc2nc3ccccc3s2)c1 returned FLuc inh counter 53.7*, PPC-1+TRAIL kill 28.6, TRAIL sens C8 34.7 and FLuc stim CS 0.5.
Screening O=C1OCCC1Sc1nnc(-c2ccc3c(c2)OCO3)o1 (centres undefined) returned FLuc inh counter 60.0*, PPC-1+TRAIL kill 16.0, TRAIL sens C8 14.3 and FLuc stim CS 0.4.
`O=C(/C=C/Nc1ccc(F)cc1Br)c1ccccc1` gave FLuc inh counter 95.7*, PPC-1+TRAIL kill 84.8*, TRAIL sens C8 95.2* and FLuc stim CS 0.
Screening C[C@@H](C(=O)CC(=O)OC(C)(C)C)[C@@H](O)c1ccccc1 returned TRAIL sens C8 -1.6.
For COc1ccc(C(=O)NCc2nnc(SCC(=O)N3CCc4ccccc43)n2Cc2ccccc2)cc1 the results were FLuc inh counter -0.3, PPC-1+TRAIL kill 7.7, TRAIL sens C8 -2.0 and FLuc stim CS 1.
Screening CCOC(=O)c1sc(NC(=O)Nc2ccccc2F)nc1C returned FLuc inh counter 84.3*, PPC-1+TRAIL kill 53.7*, TRAIL sens C8 76.9* and FLuc stim CS 0.2.
For Cn1c(-c2ccccc2)c(C(=O)CCl)c2ccccc21 the results were FLuc inh counter -2.6, PPC-1+TRAIL kill 20.6, TRAIL sens C8 92.3* and FLuc stim CS 1.
CN(CC(=O)Nc1sccc1C(N)=O)S(=O)(=O)c1ccc(Cl)cc1 was read as TRAIL sens C8 7.0.
`CC1(Cc2ccc(OC(F)(F)F)cc2)C(=O)Nc2ccc(S(=O)(=O)NC3CCCCC3)cc21` (centres undefined) gave TRAIL sens C8 63.7*.
For Cc1c(C(=O)OCC(=O)N(C)CC(=O)Nc2ccc(F)cc2)oc2ccccc12 the results were TRAIL sens C8 3.7.
CCOC(=O)N1CCN(C(=O)CSCC(=O)Nc2nc(-c3ccc(-c4ccccc4)cc3)cs2)CC1 was read as FLuc inh counter 3.9, PPC-1+TRAIL kill 24.0, TRAIL sens C8 61.8* and FLuc stim CS 1.
CCN(CC)c1ccc(C(=O)O)cc1 was read as FLuc inh counter -3.5, PPC-1+TRAIL kill 0.9, TRAIL sens C8 -6.6 and FLuc stim CS 1.
For CCN1C(=O)[C@H]2[C@H]3CN=C(SCc4ccc(C)cc4)N3[C@@](Cc3ccccc3)(C(=O)OC)[C@H]2C1=O the results were TRAIL sens C8 -14.4.
`COc1ccc(CNC(=O)Nc2nc(C(N)c3ccccc3)cs2)cc1` (centres undefined) gave TRAIL sens C8 4.4.
`COc1ccccc1/C=N/N1C(=O)C2C3C=CC(CC3)C2C1=O` (centres undefined) gave FLuc inh counter 13.6, PPC-1+TRAIL kill 8.2, TRAIL sens C8 -1.5 and FLuc stim CS 0.9.
COCCN(C(=O)C1CCCO1)c1c(N)n(CC(C)C)c(=O)[nH]c1=O (centres undefined) was read as TRAIL sens C8 -14.4.
`CCN(CC)CC(C)(C)C(=O)/C=C/c1ccc(/C=C/C(=O)C(C)(C)CN(CC)CC)cc1` gave TRAIL sens C8 92.0*.
Screening O=C(Nc1ccc2c(c1)CCC2)c1ccc(Br)o1 returned FLuc inh counter 35.1, PPC-1+TRAIL kill 26.9, TRAIL sens C8 18.4 and FLuc stim CS 0.6.
CC(C)NC(=O)C(c1ccc(F)cc1)N(C(=O)CCC(=O)Nc1ccccn1)c1cccc(F)c1 (centres undefined) was read as TRAIL sens C8 -12.3.
`CCC1Oc2ccccc2N(CC(=O)NCc2cccs2)C1=O` (centres undefined) gave FLuc inh counter -4.5, PPC-1+TRAIL kill -8.3, TRAIL sens C8 -8.3 and FLuc stim CS 1.
`O=C(Nc1ccc2c(c1)OCCO2)c1ccc(Cl)cc1Cl` gave TRAIL sens C8 72.2*.
For COc1ccc(/C=N/N2C(=O)CSC2=S)cc1 the results were FLuc inh counter -1.3, PPC-1+TRAIL kill 12.2, TRAIL sens C8 -9.7 and FLuc stim CS 1.
O=C1c2cccc3cccc(c23)C(=O)N1OS(=O)(=O)c1ccccc1 was read as FLuc inh counter 59.2*, PPC-1+TRAIL kill 6.6, TRAIL sens C8 12.2 and FLuc stim CS 0.4.
Screening CCOc1ccc(N=Cc2c(O)cc(C)oc2=O)cc1 returned FLuc inh counter 52.8*, PPC-1+TRAIL kill 13.0, TRAIL sens C8 -27.3 and FLuc stim CS 0.5.
Screening O=C(Nc1cccnc1)c1cc(-c2ccc3c(c2)OCO3)on1 returned FLuc inh counter 68.2*, PPC-1+TRAIL kill 17.1, TRAIL sens C8 9.6 and FLuc stim CS 0.3.
CC(=O)Nc1ccc(C(=O)N2CCCCC2c2cc(C(=O)Nc3cccc(C#N)c3)no2)cc1 (centres undefined) was read as TRAIL sens C8 0.3.
O=C(Nc1ccccc1)c1cn2ccccc2n1 was read as PPC-1+TRAIL kill 48.4 and TRAIL sens C8 58.4*.
For O=C(Nc1nncs1)c1cc(S(=O)(=O)N2CCCCC2)ccc1Cl the results were TRAIL sens C8 2.3.
`C[C@H](CO)N1C[C@H](C)[C@@H](CN(C)C(=O)Nc2ccc3c(c2)OCO3)Oc2ccc(NC(=O)Cn3cnnn3)cc2C1=O` gave TRAIL sens C8 -20.7.
For Cc1sc(=NC(=O)c2ccco2)n(C)c1-c1ccc(F)cc1 the results were FLuc inh counter 80.4*, PPC-1+TRAIL kill 34.5, TRAIL sens C8 59.6* and FLuc stim CS 0.2.
Screening O=C(O/N=C/c1ccc2c(c1)OCO2)c1ccc([N+](=O)[O-])cc1 returned FLuc inh counter -4.5, PPC-1+TRAIL kill 27.4, TRAIL sens C8 -2.1 and FLuc stim CS 1.
Screening COc1ccc(NC(=O)CSc2nc3[nH]ncc3c(=O)n2-c2ccccc2OC)cc1OC returned FLuc inh counter -0.7, PPC-1+TRAIL kill 70.8*, TRAIL sens C8 -15.5 and FLuc stim CS 1.
Screening O=C(Nc1ccccc1N1CCCC1)c1ccc([N+](=O)[O-])o1 returned TRAIL sens C8 22.4.
N#Cc1cnn(-c2nc3sc4c(c3c(=O)[nH]2)CCCC4)c1N was read as FLuc inh counter 59.6*, PPC-1+TRAIL kill 36.1, TRAIL sens C8 41.8 and FLuc stim CS 0.4.
Screening Cc1cc2c(=Cc3ccc(N(C)C)cc3)c3ccccc3n2[n+]1C returned TRAIL sens C8 31.3.
COc1ccc(CN2CCN(Cc3ccc(Br)cc3)CC2)c(OC)c1OC was read as TRAIL sens C8 10.4.
Nc1ccc(C(=O)Nc2ccccc2C(=O)O)cc1 was read as FLuc inh counter 53.8*, PPC-1+TRAIL kill 23.4, TRAIL sens C8 19.7 and FLuc stim CS 0.5.
Screening CCOC(=O)c1sc(NC(=O)c2cc3ccccc3o2)nc1C returned FLuc inh counter 51.9*, PPC-1+TRAIL kill 17.9, TRAIL sens C8 33.4 and FLuc stim CS 0.5.

Source: PubChem
